SENP1 FRET inh = blocks the human SENP1 SUMO protease catalytic domain. Q9P0U3. recombinant SENP1 catalytic domain, CyPet-SUMO1-YPet FRET cleavage. inhibition, % at 10 µM. 360,000 tested, 0.21% active;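 active = inhibition at least 30% at 10 µM, raw YFP signal under a set limit, fluorescence ratio 0.5 to 1.5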;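 note: 0% = enzyme with DMSO and 100% = no enzyme wells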
Target sequence (Q9P0U3 419-644 limits assumed): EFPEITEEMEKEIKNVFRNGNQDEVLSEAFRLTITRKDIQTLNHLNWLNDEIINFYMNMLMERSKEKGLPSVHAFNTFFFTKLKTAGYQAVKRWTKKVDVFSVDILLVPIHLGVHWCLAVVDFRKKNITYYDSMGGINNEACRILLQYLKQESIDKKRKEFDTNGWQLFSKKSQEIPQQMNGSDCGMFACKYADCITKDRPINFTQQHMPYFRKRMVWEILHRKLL
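Compound: 10 µM single point, 0.5% DMSO; Test system: hSENP1 catalytic domain, recombinant; Timing: 50 min reaction at room temperature; Technique: FRET, CFP and YFP emission; Control set: no-enzyme wells low, DMSO-plus-enzyme wells high control.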
SENP7 inh = blocks the human protease SENP7. Q9BQF6. 330,000 tested, 1.5% active. inhibition, % at 5 µM. recombinant SENP7, Z-RLRGG-aminoluciferin luminescence, 40 min;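 active = inhibition above about 50% at the single test dose, limit read from the data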;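 note: plate controls were DMSO with enzyme for no effect and no enzyme buffer wells for full effect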
SENP8 block-1 = inhibitors of human SENP8 protease | recombinant SENP8, Nedd8 substrate fluorescence | 360,000 tested, 0.64% active | Q96LD8 | inhibition, % at 20 µM; in the data active = inhibition mostly above about 40%, no sharp cut-off; inactive = mostly below about 27%
SENP8 block-2 = inhibitors of human SENP8 protease. Q96LD8. purified SENP8, Z-RLRGG-aminoluciferin cleavage, luminescence. inhibition, % at 10 µM. 330,000 tested, 1.2% active. AID 2540; in the data active = inhibition above about 50%
SENP6 block = SENP6 protease inhibition; Q9GZR1; Recombinant SENP6 catalytic domain, aminoluciferin luminescence; inhibition, % at 10 µM; 330,000 tested, 1.8% active;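 active = inhibition above about 50% at the single tested dose, limit read from the data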;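 note: plate controls were DMSO wells with enzyme for no effect and DMSO wells lacking enzyme for full effect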
Target sequence (Q9GZR1 628-1112 limits assumed): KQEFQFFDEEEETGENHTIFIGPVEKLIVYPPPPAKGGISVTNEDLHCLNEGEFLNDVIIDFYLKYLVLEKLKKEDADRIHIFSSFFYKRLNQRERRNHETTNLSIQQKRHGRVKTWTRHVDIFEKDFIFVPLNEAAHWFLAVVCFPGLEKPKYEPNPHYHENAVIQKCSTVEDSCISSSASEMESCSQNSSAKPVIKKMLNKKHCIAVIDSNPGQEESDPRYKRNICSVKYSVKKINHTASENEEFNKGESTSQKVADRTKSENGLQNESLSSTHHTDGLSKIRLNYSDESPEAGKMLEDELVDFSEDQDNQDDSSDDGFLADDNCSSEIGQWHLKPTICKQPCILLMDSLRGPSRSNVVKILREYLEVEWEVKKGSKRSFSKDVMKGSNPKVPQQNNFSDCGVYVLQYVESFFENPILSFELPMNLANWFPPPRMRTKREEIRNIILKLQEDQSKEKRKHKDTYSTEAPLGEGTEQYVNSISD
SENP8 conf-1 = confirmation of human SENP8 protease inhibitors | shares compounds with SENP7 inh | Recombinant SENP8, Z-RLRGG-aminoluciferin luminescence, 60 min | inhibition, % at 12.5 µM | 6,200 tested, 40% active | AID 488912;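 active = mean inhibition across replicates above about 50%, limit read from the data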
SENP6 confirm = confirmation of human SENP6 protease inhibitors | shares compounds with SENP7 inh | recombinant SENP6, Z-RLRGG-aminoluciferin luminescence | inhibition, % at 12.5 µM | 6,200 tested, 58% active | AID 488915
SENP7 confirm = human SENP7 inhibition, confirmed. shares compounds with SENP7 inh. recombinant SENP7, Z-RLRGG-aminoluciferin luminescence, 40 min. inhibition, % at 12.5 µM. 6,200 tested, 69% active. AID 488917
Casp3 select = inhibits human caspase-3 in SENP selectivity test. AID 488918. purified caspase-3, Z-DEVD-aminoluciferin luminescence, 60 min. inhibition, % at 12.5 µM. shares compounds with SENP7 inh. 6,200 tested, 60% active;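 active = mean inhibition above about 50%, limit read from the data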;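 note: plate controls were enzyme with DMSO for no effect and wells without caspase-3 for full effect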
SENP luc ctr = luminescence interference (SENP counter-screen) | AID 488919 | inhibition, % at 12.5 µM | 6,200 tested, 39% active | shares compounds with SENP7 inh | Pre-incubated SENP8/Z-RLRGG-aminoluciferin, luciferase luminescence interference;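 active = mean inhibition above about 50% when retested at one dose, limit read from the data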;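 note: plate controls were DMSO wells with completed reaction for no effect and substrate without enzyme for full effect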
SENP8 conf-2 = SENP8 (human) inhibition, single concentration confirmation; shares compounds with SENP8 block-1; purified SENP8, Nedd8-AMC/pro-Nedd8 cleavage fluorescence, 30 min; inhibition, % at 25 µM; 1,400 tested, 15% active; AID 624319; in the data active = inhibition mostly above about 39%, no sharp cut-off; inactive = mostly below about 34%
An asterisk follows results filed as active; x = no result given. A selection: hits, their analogues and other compounds. The true share with any hit is near 2.5%.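 Rule for the calls, unless noted: active = mean inhibition above about 50% in the one-dose retest (limit read from the data); inactive = the rest.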

SMILES | SENP1 FRET inh | SENP7 inh | SENP8 block-1 | SENP8 block-2 | SENP6 block | SENP8 conf-1 | SENP6 confirm | SENP7 confirm | Casp3 select | SENP luc ctr | others
CCc1ccc(CNC(=O)CCC(=O)N2Cc3cccc(OC)c3Oc3ncccc32)cc1 | -1 | -21 | 12 | -7 | -18 | x | x | x | x | x
Cc1cc(C)cc(S(=O)(=O)c2cn(C)c3cc(N4CCN(C)CC4)c(F)cc3c2=O)c1 | -1 | 3 | -163 | -1 | 13 | x | x | x | x | x
CCN(c1ccc(NC(=O)COC(=O)c2cccs2)cc1)C(C)C | 4 | 64* | 14 | 42 | 73* | 68* | 65* | 90* | 71* | 70*
Clc1ccc(-n2nnc(-c3nccs3)n2)cc1Cl | 1 | 82* | 8 | 72* | 82* | 24 | 44 | 60* | 68* | -5
CCOC(=O)C1C(=O)NC(C(=O)OCC)(C(=O)OCC)C1CC (centres undefined) | 0 | x | 9 | x | x | x | x | x | x | x
CCOC(=O)C/C(=N\Nc1ncnc2ccccc12)c1ccccc1 | -3 | -6 | 13 | -8 | 10 | x | x | x | x | x
Cc1occc1C(=O)Nc1ccc(Br)cc1F | -1 | 44 | 18 | 14 | 56* | 18 | 26 | 73* | 63* | 49
CCC(C)NC(=O)[C@H]1N2C(=O)c3c(ccc(OC)c3OC)C2SC1(C)C (some centres undefined) | -3 | 5 | -69 | 1 | 3 | x | x | x | x | x
O=C1[C@@H]2Cc3c([nH]c4ccccc34)CN2C(=O)CN1CCCCCO | -8 | 7 | 7 | -2 | 1 | x | x | x | x | x
CCOc1cc(/C=C2/C(=N)N3N=C(CC)SC3=NC2=O)ccc1OC(=O)c1ccco1 | -70 | -14 | -3 | 3 | -5 | x | x | x | x | x
Cc1nn(C)cc1CN1CCCC(C(=O)c2ccc(-c3ccccc3)cc2)C1 (centres undefined) | 0 | -6 | 7 | -6 | -15 | x | x | x | x | x
O=C1/C(=C/Nc2ccc3c(c2)OCO3)CCc2ccccc21 | 8 | 98* | -429 | 98* | 97* | -24 | 101* | 104* | 98* | 85*
O=C1C=C(c2ccc(CO)cc2)C[C@@H](c2ccc3c(c2)OCO3)C1 | 0 | 6 | 13 | -2 | -2 | x | x | x | x | x
CCc1ccc(NC(=O)c2noc3c2CCCCC3)cc1 | -2 | 4 | 13 | -19 | -7 | x | x | x | x | x
CC(C)COc1ccc(-c2nnc(-c3ccco3)o2)cc1 | 0 | 94* | -244 | 59* | 94* | 6 | 74* | 62* | 64* | 48
O=C(NCc1ccco1)c1cc([N+](=O)[O-])ccc1N1CCOCC1 | 2 | -12 | 18 | -1 | 95* | -6 | -5 | -5 | -5 | -5
COc1cc(OC)c(NC(=O)[C@@H]2CCC(=O)N2C2OC(=O)c3c2ccc(OC)c3OC)cc1Cl (some centres undefined) | -3 | -10 | 51* | 1 | -2 | x | x | x | x | x | SENP8 conf-2=7
O=C(Nc1ccccc1C(=O)O)c1cccc(C(=O)Nc2ccccc2C(=O)O)c1 | 1 | 10 | 6 | 71* | 80* | 87* | 86* | 98* | 88* | 70*
O=C(c1cccs1)c1coc2ccc(O)cc12 | 2 | 28 | 24 | 21 | 54* | 41 | 48 | 77* | 49 | 32
Cc1ccc(C(=O)Sc2cccccc2=O)cc1 | 4 | 3 | 7 | 6 | 15 | x | x | x | x | x
CC1CCC/C(=N/Nc2nc3ccccc3s2)C1 (centres undefined) | -2 | 54* | -167 | 56* | 43 | 2 | 68* | 88* | 49 | 52*
O=C(Cn1c(=O)oc2cc(S(=O)(=O)N3CCCC3)ccc21)Nc1ccccn1 | 1 | x | -3 | x | x | x | x | x | x | x
Cc1c(NC(=O)C(C)OC(=O)c2ccc([N+](=O)[O-])s2)c(=O)n(-c2ccccc2)n1C (centres undefined) | 3 | 15 | 48* | 54* | 58* | 47 | 79* | 28 | 7 | -16 | SENP8 conf-2=73*
CCOC(=O)Cc1ccc2sc(-c3ccccc3)nc2c1 | 2 | 99* | 3 | 95* | 97* | 98* | 99* | 102* | 97* | 92*
COc1ccc(CCN2C(=O)CCC2(C)c2nnnn2-c2c(C)cccc2C)cc1OC (centres undefined) | 1 | x | 11 | x | x | x | x | x | x | x
SMILES | SENP1 FRET inh | SENP7 inh | SENP8 block-1 | SENP8 block-2 | SENP6 block | SENP8 conf-1 | SENP6 confirm | SENP7 confirm | Casp3 select | SENP luc ctr | others
O=C1Cc2ccccc2C(=O)N1c1cccc(Cl)c1 | -3 | 18 | 71* | 10 | 52* | 9 | 33 | 22 | 14 | 3 | SENP8 conf-2=41
Cn1cccc1/C=C1\SC(=S)N(NC(=O)c2ccccc2)C1=O | -81 | x | 32 | x | x | x | x | x | x | x
CCCc1ccc2oc(C(=O)N3CCCC3)c(C)c2c1 | 2 | 0 | 4 | -7 | -10 | x | x | x | x | x
Cc1ccsc1CNC(=O)C1(C)CCCN1CC(C)C (centres undefined) | -1 | x | 1 | x | x | x | x | x | x | x
COc1cc(-c2ccc(NC(C)=O)c(OC)c2)ccc1NC(C)=O | 3 | 2 | 17 | 0 | 4 | x | x | x | x | x
O=C(/C=C/Nc1ccc(F)cc1)c1ccco1 | -50 | 69* | -336 | 74* | 83* | 84* | 82* | 96* | 89* | 79*
O=C(Nc1ccc2c(c1)OCCO2)c1ccc(Cl)cc1 | 1 | 73* | 3 | 59* | 81* | 46 | 75* | 92* | 76* | 14
CCOC(=O)N1CCN(Cc2ccc(OCC(O)CN3CCCCC3)cc2)CC1 (centres undefined) | -1 | -4 | 9 | 5 | -2 | x | x | x | x | x
O=c1c2ccccc2oc2ccc(-c3ccc4[nH]ccc4c3)cc12 | -1 | 48 | -81 | 44 | 53* | 17 | 36 | 57* | 18 | 17
COc1ccc(CNC(=O)C[C@@H]2C[C@H]3c4cc(NC(=O)NC5CCCC5)ccc4O[C@H]3[C@H](CO)O2)cc1 | -1 | x | -4 | x | x | x | x | x | x | x
O=C(NCCS(=O)(=O)NCc1ccccn1)c1ccccc1 | 0 | 7 | -4 | -4 | -12 | x | x | x | x | x
COC(=O)c1sc(C(F)(F)F)c(-c2ccccc2)c1S(=O)(=O)N1CCOCC1 | -1 | x | 15 | x | x | x | x | x | x | x
O=C1Cc2ccccc2C(=O)N1Cc1ccccc1 | -5 | 79* | 85* | 94* | 91* | 39 | 88* | 64* | 72* | -7 | SENP8 conf-2=35
CCOC(=O)Nc1cccc(NC(=O)c2cc(OC)cc(OC)c2)c1 | 0 | 71* | 1 | 42 | 64* | 74* | 70* | 88* | 76* | 74*

Assay outcomes from PubChem.
